Measurements of several laboratories.
Lines come from different studies, so protocols differ.
Target: Serine/threonine-protein kinase MARK2 (MARK2, Homo sapiens, UniProt Q7KZI7)
Read-out: enzyme activity
Mode: inhibitor

CN1CCc2cc(Nc3ncc(C4CC4)c(NCCCNC(=O)C4CCC4)n3)ccc2C1  remaining activity (radiometric; 1 µM): 3%
Cc1sc(C(=O)NC2COC2)cc1-n1cc(NC(=O)Nc2c(F)cccc2Cl)cn1  remaining activity (10 µM): 99.8%
CCN(CC)c1ccc(C2=NNC(=O)CC2C)cc1[N+](=O)[O-] (centres unmarked)  remaining activity (10 µM): 90%
Cc1nn(CC(F)(F)F)cc1Nc1ncc(Br)c(NCCCNC(=O)C2CCC2)n1  remaining activity (radiometric; 1 µM): 19%
CC(C)(C)c1nc(-c2cccc(NS(=O)(=O)c3c(F)cccc3F)c2F)c(-c2ccnc(N)n2)s1  remaining activity (radiometric; 1 µM): 94%
Oc1cccc(-c2nc(N3CCOCC3)c3oc4ncccc4c3n2)c1  remaining activity (10 µM): 107%
COc1cc(Nc2cnc(C#N)c(O[C@H](C)CN(C)C)n2)ncc1-c1cnn(C)c1  remaining activity (radiometric; 1 µM): 111%
Cc1cnc(NC2CCOCC2)nc1-n1cnc(C(=O)NC(CN)c2cc(F)cc(Cl)c2)c1 (centres unmarked)  remaining activity (radiometric; 1 µM): 45%
CC(C)(O)[C@H]1CC[C@H](Nc2ccc3ncc(-c4cccc(C(F)(F)F)c4)n3n2)CC1  remaining activity (1 µM): 101%
Cc1nn(CC(F)(F)F)cc1Nc1ncc(C2CC2)c(NCCc2c[nH]cn2)n1  remaining activity (radiometric; 1 µM): 90%
Cn1c(=O)n(-c2ccc(C(C)(C)C#N)cc2)c2c3cc(-c4cnc5ccccc5c4)ccc3ncc21  remaining activity (10 µM): 86%
CC(C)(C)c1nc2c(s1)c1nc(N)ncc1c1ccc(NS(=O)(=O)c3c(F)cccc3F)c(F)c12  remaining activity (radiometric; 1 µM): 92%
NS(=O)(=O)c1ccc(CNc2nc(Nc3cccc(NC(=O)N4CCCC4)c3)ncc2Br)cc1  remaining activity (radiometric; 1 µM): 57%
COc1cc(Cl)c(C(=O)N[C@@H](CN[C@H]2CC[C@@H](N)CC2)Cc2ccc(C#N)cc2)cc1-c1ccc(CN[C@H](C)c2ccc(C)cc2)o1  remaining activity (1 µM): 98%
CCCOc1ccc(OC)c(F)c1C(=O)c1ccc(C(=O)N[C@@H]2CNC[C@H]2NC(=O)c2ccc3[nH]ncc3c2)cc1  remaining activity (10 µM): 33%
Cc1nn(CC(F)(F)F)cc1Nc1ncc(Br)c(NCc2ccc(S(N)(=O)=O)cc2)n1  remaining activity (radiometric; 1 µM): 89%
O=C(Nc1cnn(-c2csc(C(=O)NC3COC3)c2)c1)Nc1c(F)cccc1Cl  remaining activity (5 µM): 90.7%
